Measurements published in ChEMBL document CHEMBL3856257, “Benzo[b]thiophene-2-carboxamide derivatives as potent urotensin-II receptor antagonists” (Bioorg Med Chem Lett, 2016).

target: CYP2D6 (Homo sapiens, UniProt P10635); assay: Inhibition of CYP2D6 (unknown origin) at 10 uM; type: ADME; conditions: not given
Sequence (P10635 whole entry): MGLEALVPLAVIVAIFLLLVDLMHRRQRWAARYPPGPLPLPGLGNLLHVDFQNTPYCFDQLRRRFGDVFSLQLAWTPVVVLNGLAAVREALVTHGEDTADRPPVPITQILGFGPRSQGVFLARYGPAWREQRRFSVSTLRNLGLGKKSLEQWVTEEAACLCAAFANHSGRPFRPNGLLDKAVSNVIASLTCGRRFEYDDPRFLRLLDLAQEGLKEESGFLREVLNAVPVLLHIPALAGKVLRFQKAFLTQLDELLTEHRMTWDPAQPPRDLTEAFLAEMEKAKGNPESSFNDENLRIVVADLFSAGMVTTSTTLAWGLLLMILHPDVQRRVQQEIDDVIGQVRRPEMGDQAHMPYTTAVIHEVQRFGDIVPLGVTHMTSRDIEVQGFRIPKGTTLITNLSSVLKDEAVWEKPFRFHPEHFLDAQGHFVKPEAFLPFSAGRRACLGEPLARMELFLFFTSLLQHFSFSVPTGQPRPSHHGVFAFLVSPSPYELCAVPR

| inhibition at 10 µM [%] | Compound |
| --- | --- |
| 55 | N#Cc1ccc2sc(C(=O)NC3CCN(Cc4ccc(OC5CCNCC5)c(Br)c4)CC3)cc2c1 |

tested on: not listed separately; assay: Metabolic stability in human liver microsomes after 30 mins; type: ADME; conditions: read-out: Stability

| remaining at 0.5 h [%] | Compound |
| --- | --- |
| 85 | N#Cc1ccc2sc(C(=O)NC3CCN(Cc4ccc(OC5CCNCC5)c(Br)c4)CC3)cc2c1 |

target: T1, Urotensin-2 receptor (Homo sapiens, UniProt Q9UKP6); assay: Displacement of europium-labeled urotensin-2 from human recombinant urotensin-2 receptor expressed in HEK293 cell membranes after 90 mins by filtration based time resolved fluorometric assay; conditions: not given
T1 sequence (Q9UKP6 whole entry): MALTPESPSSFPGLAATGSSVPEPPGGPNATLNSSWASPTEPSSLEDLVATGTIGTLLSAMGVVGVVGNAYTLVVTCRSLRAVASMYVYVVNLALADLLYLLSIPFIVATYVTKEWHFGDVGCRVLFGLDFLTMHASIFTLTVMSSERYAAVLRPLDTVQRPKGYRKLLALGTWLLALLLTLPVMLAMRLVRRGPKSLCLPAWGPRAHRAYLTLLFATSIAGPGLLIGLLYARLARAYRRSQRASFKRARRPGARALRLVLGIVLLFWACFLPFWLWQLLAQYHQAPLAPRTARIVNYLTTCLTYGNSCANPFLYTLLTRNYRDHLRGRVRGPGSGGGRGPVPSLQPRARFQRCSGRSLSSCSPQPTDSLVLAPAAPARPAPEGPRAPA
Procedure, shortened: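 Competitive binding against Eu-labeled U-II on membranes of HEK293 cells expressing human UT receptor, read by time-resolved fluorometry. IC50 values are means of at least two measurements.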

| Compound | IC50 [nM] |
| --- | --- |
| O=C(NC1CCN(Cc2ccc(OC3CCNCC3)c(Br)c2)CC1)c1cc2cc(Cl)ccc2s1 | 51 |
| N#Cc1ccc2cc(C(=O)NC3CCN(Cc4ccc(OC5CCNCC5)c(Br)c4)CC3)sc2c1 | 80 |
| O=C(NC1CCN(Cc2ccc(OC3CCNCC3)c(Br)c2)CC1)c1cc2cc(C(F)(F)F)ccc2s1 | 100 |
| O=C(NC1CCN(Cc2ccc(OC3CCNCC3)c(Br)c2)CC1)c1cc2ccc(-c3ccc(Cl)cc3)cc2s1 | 140 |
| O=C(NC1CCN(Cc2ccc(OC3CCNCC3)c(Br)c2)CC1)c1cnccn1 | 610 |
| O=C(NC1CCN(Cc2ccc(OC3CCNCC3)c(Br)c2)CC1)c1cscn1 | 970 |
| Cc1ccc2sc(C(=O)NC3CCN(Cc4ccc(OC5CCNCC5)c(Br)c4)CC3)cc2c1 | 74 |
| O=C(NC1CCN(Cc2ccc(OC3CCNCC3)c(Br)c2)CC1)c1cc2cc([N+](=O)[O-])ccc2s1 | 49 |
| N#Cc1ccc2sc(C(=O)NC3CCN(Cc4ccc(OC5CCNCC5)c(Br)c4)CC3)cc2c1 | 25 |
| CCc1ccc2sc(C(=O)NC3CCN(Cc4ccc(OC5CCNCC5)c(Br)c4)CC3)cc2c1 | 180 |
| COc1cccc(-c2ccc3cc(C(=O)NC4CCN(Cc5ccc(OC6CCNCC6)c(Br)c5)CC4)sc3c2)c1 | 87 |

More lines, in order of falling IC50, values ahead:

| IC50 [nM] | Compound |
| --- | --- |
| 770 | O=C(NC1CCN(Cc2ccc(OC3CCNCC3)c(Br)c2)CC1)c1ccco1 |
| 560 | COc1ccccc1-c1ccc2cc(C(=O)NC3CCN(Cc4ccc(OC5CCNCC5)c(Br)c4)CC3)sc2c1 |
| 340 | O=C(NC1CCN(Cc2ccc(OC3CCNCC3)c(Br)c2)CC1)c1ccno1 |
| 310 | O=C(NC1CCN(Cc2ccc(OC3CCNCC3)c(Br)c2)CC1)c1cc2cc(-c3ccccc3)ccc2s1 |
| 140 | Cc1ccc(-c2ccc3cc(C(=O)NC4CCN(Cc5ccc(OC6CCNCC6)c(Br)c5)CC4)sc3c2)cc1 |
| 130 | O=C(NC1CCN(Cc2ccc(OC3CCNCC3)c(Br)c2)CC1)c1cccs1 |
| 120 | O=C(NC1CCN(Cc2ccc(OC3CCNCC3)c(Br)c2)CC1)c1ccccn1 |
| 100 | COc1ccc2sc(C(=O)NC3CCN(Cc4ccc(OC5CCNCC5)c(Br)c4)CC3)cc2c1 |
| 90 | O=C(NC1CCN(Cc2ccc(OC3CCNCC3)c(Br)c2)CC1)c1cc2ccc(-c3ccccc3)cc2s1 |
| 86 | O=C(NC1CCN(Cc2ccc(OC3CCNCC3)c(Br)c2)CC1)c1cc2cc(Br)ccc2s1 |
| 74 | O=C(NC1CCN(Cc2ccc(OC3CCNCC3)c(Br)c2)CC1)c1cc2ccc(-c3ccc(F)cc3)cc2s1 |
| 63 | O=C(NC1CCN(Cc2ccc(OC3CCNCC3)c(Br)c2)CC1)c1cc2ccccc2s1 |
| 53 | O=C(NC1CCN(Cc2ccc(OC3CCNCC3)c(Br)c2)CC1)c1cc2cc(F)ccc2s1 |
| 49 | COc1ccc(-c2ccc3cc(C(=O)NC4CCN(Cc5ccc(OC6CCNCC6)c(Br)c5)CC4)sc3c2)cc1 |

tested on: not listed separately; assay: Metabolic stability in rat liver microsomes after 30 mins; type: ADME; conditions: read-out: Stability

| remaining at 0.5 h [%] | Compound |
| --- | --- |
| 74 | N#Cc1ccc2sc(C(=O)NC3CCN(Cc4ccc(OC5CCNCC5)c(Br)c4)CC3)cc2c1 |

target: CYP3A4 (Homo sapiens, UniProt P08684); assay: Inhibition of CYP3A4 (unknown origin) at 10 uM; type: ADME; conditions: not given
Sequence (P08684 whole entry): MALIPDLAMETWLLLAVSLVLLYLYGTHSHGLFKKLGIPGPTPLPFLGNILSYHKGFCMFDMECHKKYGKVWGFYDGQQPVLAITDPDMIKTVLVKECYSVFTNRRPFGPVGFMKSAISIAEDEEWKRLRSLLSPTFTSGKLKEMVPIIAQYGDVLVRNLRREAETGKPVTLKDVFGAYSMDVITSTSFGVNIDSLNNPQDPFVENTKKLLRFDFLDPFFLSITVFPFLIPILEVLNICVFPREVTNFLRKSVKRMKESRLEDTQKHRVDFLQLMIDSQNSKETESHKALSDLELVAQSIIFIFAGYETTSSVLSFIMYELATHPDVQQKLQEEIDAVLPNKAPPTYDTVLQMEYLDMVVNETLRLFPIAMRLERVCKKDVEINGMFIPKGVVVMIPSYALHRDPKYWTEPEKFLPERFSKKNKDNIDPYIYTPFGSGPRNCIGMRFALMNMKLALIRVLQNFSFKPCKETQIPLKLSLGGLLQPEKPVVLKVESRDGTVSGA

| inhibition at 10 µM [%] | Compound |
| --- | --- |
| 75 | N#Cc1ccc2sc(C(=O)NC3CCN(Cc4ccc(OC5CCNCC5)c(Br)c4)CC3)cc2c1 |
